# Active and inactive are the calls of the source. The calls are words filed in the database; no cut-off is given here.
# How the values were obtained:
# BMDM [1] = test: Inhibition of LPS-induced M1 polarization in C57BL/6J mouse BMDM cells assessed as down regulation of CD86 expression measured after 24 hrs by FACS analysis; assay type: functional, cell-based
# In short: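 BMDMs pretreated with 50 ng/ml LPS for 24 h, then given compound (300 nM, or a range of concentrations) for 24 h. Stained for F4/80 and CD86; % CD86+F4/80+ cells read by flow cytometry. Mean ± SEM, at least three independent experiments.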
# Mus musculus [2] = test: (§1) Induction of M2 polarization in C57BL/6J mouse model of MOG (35 to 55 residues)/pertussis toxin/complete Freund's adjuvant-induced experimental allergic encephalomyelitis assessed as CD206 level in CNS at 200 mg/kg, ig administered daily starting from 7 days post-immunization measured after 13 to 19 days post-immunization by flow cytometry analysis (reference value: 7.8%); assay type: functional
# In short: (§2)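 MOG35-55/CFA EAE mice were dosed daily in saline from day 7 and sampled between days 13 and 19. Cells came from spleen and dLN by mechanical dissociation and from CNS by collagenase IV/Percoll. They were stained for F4/80 with CD206 (M2) or CD86 (M1), and each was read by flow cytometry as a percentage of total F4/80+ macrophages.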
# BMDM [3] = test: Antiinflammatory activity in LPS-induced C57BL/6J mouse BMDM cells assessed as suppression of M1 macrophage-stimulated Th17 cell population by measuring decrease in Il17 level at 300 nM measured after 48 hrs by ELISA; assay type: functional, cell-based
# In short: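 Supernatant collected from the 72 h coculture of CFSE-labelled naïve CD4+ T cells (anti-CD3/anti-CD28, 500 ng/ml each, 1:1) with BMDMs pretreated 48 h with 50 ng/ml LPS plus 300 nM compound. IFN-γ or IL-17A quantified by ELISA. Mean ± SEM, at least three independent experiments.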
# Mus musculus [4] = test: (§3) Antiinflammatory activity in C57BL/6J mouse model of MOG (35 to 55 residues)/pertussis toxin/complete Freund's adjuvant-induced experimental allergic encephalomyelitis assessed as effect on dendritic cell population in draining lymph nodes by measuring change in CD11c level at 200 mg/kg, ig administered daily starting from 7 days post-immunization measured after 13 to 19 days post-immunization by flow cytometry analysis; assay type: functional, organism-based
# In short: (§4)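 MOG35-55/CFA EAE mice were dosed daily in saline from day 7 and sampled between days 13 and 19. Spleens and dLNs were mechanically dissociated to single cells. CNS cells came from collagenase IV digestion and a 70%/30% Percoll gradient. Cells were surface-stained with fluorochrome antibodies, including CD4, CD11b, CD11c and MHC-II, and analysed by flow cytometry.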
# [5] = Oral bioavailability in Sprague-Dawley rat at 50 mg/kg administered as single dose via gavage by LC/MS analysis; assay type: ADME, organism-based; conditions: in vivo
# Mus musculus [6] = test: as §3, with “Treg” for “dendritic”, “CNS” for “draining lymph nodes”, “CD4” for “CD11c”; assay type: functional, organism-based; in short: as §4
# RAW264.7 [7] = test: Modulation of M2 polarization in mouse RAW264.7 cells assessed as up regulation of CD163 mRNA expression at 300 nM measured after 24 hrs by qRT-PCR analysis; assay type: functional, cell-based
# RAW264.7 [8] = test: Modulation of M2 polarization in mouse RAW264.7 cells assessed as up regulation of CCR2 mRNA expression at 300 nM measured after 24 hrs by qRT-PCR analysis; assay type: functional, cell-based
# RAW264.7 [9] = test: Inhibition of M1 polarization in mouse RAW264.7 cells assessed as down regulation of TNFSF15 mRNA expression at 300 nM measured after 24 hrs by qRT-PCR analysis; assay type: functional, cell-based
# BMDM [10] = test: Modulation of M1 polarization in C57BL/6J mouse BMDM cells assessed as up regulation of TNFalpha expression at 300 nM measured after 4 to 24 hrs by Western blot analysis; assay type: cell-based; conditions: 0.3 µM
# In short: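 BMDMs lysed in pH 7.6 buffer with 1% Triton X-100, phosphatase inhibitor and 1 mM PMSF. Proteins separated by SDS-PAGE, blotted to PVDF and probed with anti-Arg-1, anti-Ym1 or anti-TNF-α, then ECL detection; GAPDH as loading control.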
# Mus musculus [11] = test: as §1, with “draining lymph nodes” for “CNS”, “6.5%)” for “7.8%)”; assay type: functional; in short: as §2
# Mus musculus [12] = test: Antiinflammatory activity in C57BL/6J mouse model of MOG (35 to 55 residues)/pertussis toxin/complete Freund's adjuvant-induced experimental allergic encephalomyelitis assessed as reduction in development of clinical symptoms at 200 mg/kg, ig administered daily starting from 7 days post-immunization up to 26 days; assay type: functional, organism-based
# In short: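 MOG35-55/CFA EAE mice received daily saline vehicle, 100 or 200 mg/kg drug, or dexamethasone 10 mg/kg from day 7 post-immunisation. Clinical signs were scored on a 0-5 scale (e.g. 3 = complete bilateral hind limb paralysis, 5 = death). Mean scores used n=5.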
# RAW264.7 [13] = test: Modulation of M2 polarization in mouse RAW264.7 cells assessed as change in Arg1 mRNA expression at 300 nM measured after 24 hrs by qRT-PCR analysis relative to control; assay type: functional
# In short: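 RAW264.7 cells (DMEM, 10% FBS) given 300 nM compound for 24 h; IL-4 20 ng/ml as positive control. Arg1 mRNA measured by qRT-PCR; fold change = expression in dosed group / expression in untreated control.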
# Mus musculus [14] = test: as §3, with “TH17” for “effect on dendritic”, “spinal cord” for “draining lymph nodes”, “IL17” for “change in CD11c”, “14” for “13”, “21” for “19”, “analysis (reference value: 7.7%)” for “analysis”; assay type: functional
# In short: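 EAE induced with MOG35-55 (2 mg/ml in PBS) emulsified in CFA containing 4 mg/ml heat-killed M. tuberculosis H37Ra, injected s.c. into the neck and both hindlegs. Drug in saline daily from day 7. Between days 13 and 19, CNS mononuclear cells were taken by collagenase IV digestion and a 70%/30% Percoll gradient. Cells were restimulated 5 h with brefeldin A 2 µg/ml, PMA 0.1 µg/ml and ionomycin 0.5 µg/ml, stained for surface CD4, fixed and permeabilised, then stained intracellularly for IFN-γ/IL-17A. Analysed by flow cytometry; n=4 mice per group.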
# RAW264.7 [15] = test: Inhibition of M1 polarization in mouse RAW264.7 cells assessed as down regulation of IL1R2 mRNA expression at 300 nM measured after 24 hrs by qRT-PCR analysis; assay type: functional, cell-based
# RAW264.7 [16] = test: Inhibition of M1 polarization in mouse RAW264.7 cells assessed as down regulation of TNFRSF10C mRNA expression at 300 nM measured after 24 hrs by qRT-PCR analysis; assay type: functional, cell-based
# RAW264.7 [17] = test: Inhibition of LPS-induced M1 polarization in mouse RAW264.7 cells assessed as down regulation of Mcp1 mRNA expression at 300 nM measured after 24 hrs by qRT-PCR analysis relative to control; assay type: functional, cell-based
# In short: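 RAW264.7 cells pre-treated with LPS (50 ng/ml) for 24 h, then given 300 nM compound for 24 h. Mcp1 mRNA quantified by qRT-PCR relative to control. Mean ± SEM.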
# BMDM [18] = test: Modulation of M2 polarization in C57BL/6J mouse BMDM cells assessed as up regulation of CD206 expression measured after 24 hrs by FACS analysis; assay type: functional, cell-based
# In short: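 BMDMs exposed to compound (300 nM, or a range of concentrations) for 24 h. Stained for F4/80 and CD206; % CD206+F4/80+ cells read by flow cytometry. Mean ± SEM, at least three independent experiments.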
compound,measurement,setting,value
Cl.Cn1ncc(Cl)c1-c1ccc(C(=O)N[C@@H]2CNCC[C@H]2c2cccc(F)c2)cc1,inhibition,BMDM [1],Dose-dependent effect
same,Activity,Mus musculus [2],12.7%
same,Activity,BMDM [3],Active
same,Activity,Mus musculus [4],inactive
same,bioavailability,[5],50.6%
same,Activity,Mus musculus [6],inactive
same,Activity,RAW264.7 [7],Active
same,Activity,RAW264.7 [8],Active
same,inhibition,RAW264.7 [9],Active
same,Activity,BMDM [10],Non-Toxic
same,Activity,Mus musculus [11],10.1%
same,Activity,Mus musculus [12],Active
same,fold change (FC),RAW264.7 [13],13.97
same,Activity,Mus musculus [14],4.5%
same,inhibition,RAW264.7 [15],Active
same,inhibition,RAW264.7 [16],Active
same,inhibition,RAW264.7 [17],Active
same,Activity,BMDM [18],Dose-dependent effect

# Source: ChEMBL document CHEMBL4339193, “Phenotypic Screening-Based Identification of 3,4-Disubstituted Piperidine Derivatives as Macrophage M2 Polarization Modulators: An Opportunity for Treating Multiple Sclerosis” (J Med Chem, 2019)
